Measured values pooled from the literature.
Protocols differ between the studies behind these lines. In brackets after ≈: the same amount, converted by molar mass.

| Structure (SMILES) | tested on | assay | test system | setting | endpoint | value |
| --- | --- | --- | --- | --- | --- | --- |
| Cc1ccc(CNC(=O)c2cn(Cc3ccc(Cl)cc3)c3ccc(Oc4ccccc4)cc3c2=O)cc1 | MCF7 | cell growth or viability, MTT |  | 48 h | IC50 | 105 µM |
| Cc1ccc(C=Nc2ccc(SCc3cc(=O)c(O)co3)cc2)cc1 |  | DPPH scavenging, absorbance |  | 30 min | IC50 | 9.06 µM |
| CC(C)C[C@@H](NC(=O)[C@H](C)NC(=O)CNC(=O)[C@@H](NC=O)C(C)C)C(=O)N[C@@H](C)C(=O)N[C@@H](C(=O)N[C@H](C(=O)N[C@@H](C(=O)N[C@@H](Cc1c[nH]c2ccccc12)C(=O)N[C@H](CC(C)C)C(=O)N[C@@H](Cc1ccc2[nH]ccc2c1)C(=O)N[C@H](CC(C)C)C(=O)N[C@@H](Cc1c[nH]c2ccccc12)C(=O)N[C@H](CC(C)C)C(=O)N[C@@H](Cc1c[nH]c2ccccc12)C(=O)NCCO)C(C)C)C(C)C)C(C)C | MCF7 | cell growth or viability, SRB |  | 48 h | GI50 | 106 nM |
| COc1cccc(C=Nc2ccc(SCc3cc(=O)c(O)co3)cc2)c1 |  | DPPH scavenging, absorbance |  | 30 min | IC50 | 11.6 µM |
| CC[C@H](C)C[C@H](C)CCCCCCCCC(=O)N[C@H]1C[C@@H](O)[C@@H](NCCN)NC(=O)[C@@H]2[C@@H](O)CCN2C(=O)[C@H]([C@H](O)CCN)NC(=O)[C@H]([C@H](O)[C@@H](O)c2ccc(O)cc2)NC(=O)[C@@H]2C[C@@H](O)CN2C(=O)[C@H]([C@@H](C)O)NC1=O | Candidozyma auris | microbial killing, broth dilution |  | 48 h | MFC | 8 µg/mL (≈ 7.32 µM) |
| CCCCS(=O)(=O)NCC1COC2(CCN(C(=O)C3(c4ccccc4)CCCC3)CC2)O1 (centres unmarked) | Chikungunya virus | viral replication, inhibitor |  | 40 µM | inhibition | 95% |
| O=C(NCc1ccc(Cl)cc1)c1cn(Cc2ccc(Cl)cc2)c2ccc(Oc3ccccc3)cc2c1=O | MCF7 | cell growth or viability, MTT |  | 48 h | IC50 | 171 µM |
| CC(C)C[C@@H](NC(=O)[C@H](C)NC(=O)CNC(=O)[C@@H](NC=O)C(C)C)C(=O)N[C@@H](C)C(=O)N[C@@H](C(=O)N[C@H](C(=O)N[C@@H](C(=O)N[C@@H](Cc1c[nH]c2ccccc12)C(=O)N[C@H](CC(C)C)C(=O)N[C@@H](Cc1ccc2cc[nH]c2c1)C(=O)N[C@H](CC(C)C)C(=O)N[C@@H](Cc1c[nH]c2ccccc12)C(=O)N[C@H](CC(C)C)C(=O)N[C@@H](Cc1c[nH]c2ccccc12)C(=O)NCCO)C(C)C)C(C)C)C(C)C | MCF7 | cell growth or viability, SRB |  | 48 h | GI50 | 110 nM |
| O=C(NCc1ccc(F)cc1)c1cn(Cc2ccc(C(F)(F)F)cc2)c2ccc(Oc3ccccc3)cc2c1=O | MCF7 | cell growth or viability, MTT |  | 48 h | IC50 | 4.36 µM |
| CCc1ccccc1C=Nc1ccc(SCc2cc(=O)c(O)co2)cc1 |  | DPPH scavenging, absorbance |  | 30 min | IC50 | 25.2 µM |
| CC(C)(C(=O)N1CCC2(CC1)OCC(CN1CCCCS1(=O)=O)O2)c1ccccc1 (centres unmarked) | Chikungunya virus | viral replication, inhibitor |  | 40 µM | inhibition | < 50% |
| O=C(Nc1ccc(Cl)cc1)Nc1cccc(-c2cn(Cc3ccc(Br)cc3)nn2)c1 | MCF7 | cell growth or viability, CCK-8 |  | 50 µM, 48 h | viability | 96.5% |
| O=C(N1CCC2(CC1)OCC(CNS(=O)(=O)c1ccc(-c3ccccc3)cc1)O2)C1(c2ccccc2)CCCC1 (centres unmarked) | Chikungunya virus | viral replication, inhibitor |  | 40 µM | inhibition | 75% |
| CCc1ccc(C=Nc2ccc(SCc3cc(=O)c(O)co3)cc2)cc1 |  | DPPH scavenging, absorbance |  | 30 min | IC50 | 20.5 µM |
| O=C(NCc1ccc(F)cc1)c1cn(Cc2ccc(F)cc2)c2ccc(Oc3ccccc3)cc2c1=O | MCF7 | cell growth or viability, MTT |  | 24 h | IC50 | > 500 µM |
| O=c1cc(CSc2ccc(N=Cc3ccc(O)cc3)cc2)occ1O |  | DPPH scavenging, absorbance |  | 30 min | IC50 | 8.85 µM |
| CC(Oc1ccc(O)cc1)(P(=O)(O)O)P(=O)(O)O | Chikungunya virus | viral replication | Vero |  | IC50 | 548 µM |
